Results reported in PubChem BioAssay.
Inconclusive results are not listed. Activity calls are given as the source filed them.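 The calls were made as follows, unless noted: active = viability at or below 27.92% in each of two runs, the all-compound median minus 4 SD; inconclusive = no clear call, values can overlap the other calls; inactive = the rest.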

Columns and labels:
[1] = S. cerevisiae growth inhibition in permissive medium (OD615), pilot counter-assay for S. cerevisiae lifespan shortening project, permissive growth control (AID 705;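 active = growth inhibition above 25% in both replicates, a cutoff set 3 SD above the mean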); conditions: OD615, 24 h, at 10 µM, hits give high values
Method in brief: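 assay system = Saccharomyces cerevisiae strain carrying genetically modified DeaD replicative-lifespan system | technique = absorbance (optical density) at 615 nm | buffer or medium = permissive raffinose/galactose medium | timing = cells pre-grown 4 h, then 24 h compound exposure, 30 °C humidified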

[2] = S. cerevisiae growth inhibition in restrictive medium, OD615, pilot screen, restrictive growth control, yeast lifespan reduction project (AID 706;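 active = growth inhibition above a set limit, 3 SD over mean compound inhibition, in both replicates, cut at about 43% in these data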;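 also: modified DeaD lifespan yeast strain shifted to restrictive glucose medium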); conditions: OD615, 48 h, at 10 µM, hits give high values
Method in brief: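 System: modified S. cerevisiae. Buffer or medium: CSMM-D glucose medium. Incubation: 4 h pre-growth plus 48 h compound exposure, 30 °C. Detection: absorbance (optical density) measured at 615 nm.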

[3] = doxorubicin toxicity protection in MRP-1 cells – H69AR cells, CellTiter-Glo, duplicate, MRP-1 activator project, pilot screen (AID 807;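 active = viability increase at or above a cutoff of the median across tested compounds plus 3 SD, cut at about 8.5% in these data, passing the limit was not always enough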;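 also: compound pretreatment 18-22 h then 72 h combined with doxorubicin; 0% = doxorubicin alone and 100% = vehicle without doxorubicin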); conditions: H69AR viability with doxorubicin, CellTiter-Glo luminescence; at 10 µM; hits give high values
[4] = viability of HCT116 without oncogenic beta-catenin – human colon tumor cells, pilot screen (AID 823;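 active = cell viability at or below a set limit in both duplicate runs, the limit being the all-compound median minus 4 SD, cut at about 23% in these data, passing the limit was not always enough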;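 also: 0% = wells killed by 20 µM Hyamine and 100% = untreated DMSO cell wells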); conditions: HCT116 beta-catenin knockout viability, CellTiter-Glo, 60 h; at 10 µM; hits give low values
[5] = viability of PTEN-null HCT116 cells – cell-based, HCT116 clonal line, CellTiter-Glo, pilot screen (AID 824); conditions: HCT116 PTEN-deleted viability, 60 h, at 10 µM, hits give low values;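 also: 0% = 20 µM Hyamine control and 100% = vehicle cell control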
[6] = RAM pathway blockade in budding yeast – dse1pr::URA3 reporter, 5-FOA selection, pilot screen (AID 869;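 active = inhibition over a set limit, the all-compound mean plus 3 SD, in both replicate runs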;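 also: 0% = DMSO wells with no growth and 100% = 10 µM 1-NA-PP1 with full growth; RAM network block rescues cells from 5-FOA so hits raise OD615 growth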); conditions: S. cerevisiae dse1pr::URA3 5-FOA growth, OD615, 2 d; at 10 µM; hits give high values; strain carries analog-sensitive mutant Cbk1 kinase

O=S1(=O)C=C(SCCN2CCCCC2)c2ccccc21
inactive: growth inhibition [1] -4.08% | growth inhibition [2] -20.4% | viability increase [3] -7.06% | viability [4] 61.6% | viability [5] 66.9% | inhibition [6] 1.29%

COc1ccccc1-n1c(CNC(=O)c2ccccc2)nnc1SCC(=O)Nc1nnc(C)s1
inactive: growth inhibition [1] 3.6% | growth inhibition [2] 0.83% | viability increase [3] -0.83% | viability [4] 103% | viability [5] 102% | inhibition [6] 1.05%

O=C(CCS(=O)(=O)c1cccc2nonc12)N1CC(=O)N(CCc2ccccc2)C(=O)C1
inactive: growth inhibition [1] -5.67% | growth inhibition [2] -8.59% | viability increase [3] -3.51% | viability [4] 95.4% | viability [5] 92.3% | inhibition [6] -0.47%

CCN1CCN(CC(=O)Nc2ccc(Cl)c(Cl)c2)C(=O)C1=O
inactive: growth inhibition [1] 3.48% | growth inhibition [2] -8.29% | viability increase [3] -0.65% | viability [4] 102% | viability [5] 97.7% | inhibition [6] 0.63%

CC(C)Oc1ccc(NC(=O)Oc2ccccc2)cc1
inactive: growth inhibition [1] -4.28% | growth inhibition [2] -8.55% | viability increase [3] -0.53% | viability [4] 97.4% | viability [5] 96.8% | inhibition [6] 2.38%

Cc1ccc(CNC(=O)CS(=O)Cc2nc(-c3ccccc3C)oc2C)cc1 (stereo not drawn)
inactive: growth inhibition [1] -3.71% | growth inhibition [2] 1.06% | viability increase [3] 0.04% | viability [4] 90.3% | viability [5] 98.4% | inhibition [6] 1.06%

Cn1c(=O)oc2cc(S(=O)(=O)N3CCC(C(=O)NCC4COc5ccccc5O4)CC3)ccc21 (stereo not drawn)
inactive: growth inhibition [1] -17.2% | growth inhibition [2] -19.6% | viability increase [3] 0.66% | viability [4] 103% | viability [5] 96.8% | inhibition [6] 3.92%

Cc1cccc(N2CCN(C(=O)c3cc4c(C)nc5ccccc5c4o3)CC2)c1C
inactive: growth inhibition [1] -8.18% | growth inhibition [2] -1.81% | viability increase [3] 4.84% | viability [4] 71.7% | viability [5] 78.2% | inhibition [6] -1.31%

CCn1c(C(C)NC(=O)c2cccc(C)c2)nc2ccccc21 (stereo not drawn)
inactive: growth inhibition [1] -8.83% | growth inhibition [2] 5.38% | viability increase [3] -2.68% | viability [4] 102% | viability [5] 95.6% | inhibition [6] 2.54%

COC(=O)c1ccc2c(c1)N(Cc1ccccc1F)C(=O)c1ccccc1S2=O (stereo not drawn)
inactive: growth inhibition [1] -13.9% | growth inhibition [2] -2.4% | viability increase [3] -4.03% | viability [4] 75.9% | viability [5] 74% | inhibition [6] 1.02%

COc1cc2c(cc1OC)C(C)N(C(=O)c1cc3ccccc3o1)CC2 (stereo not drawn)
inactive: growth inhibition [1] -11.9% | growth inhibition [2] 10.2% | viability increase [3] -3.13% | viability [4] 37.3% | viability [5] 42.7% | inhibition [6] 1.52%

COc1ccc(-c2nc(CS(=O)CC(=O)NCc3ccc4c(c3)OCO4)c(C)o2)cc1 (stereo not drawn)
inactive: growth inhibition [1] 4.12% | growth inhibition [2] 14.1% | viability increase [3] -1.69% | viability [4] 94.7% | viability [5] 91.1% | inhibition [6] 2.02%

CCOC(=O)c1ccc(NC(=O)c2cc3ccccc3o2)cc1
inactive: growth inhibition [1] -5.56% | growth inhibition [2] -8.95% | viability increase [3] 1.54% | viability [4] 86.2% | viability [5] 86.6% | inhibition [6] 1%

CCCOC(=O)c1ccc(NC(=O)CCC(=O)OCC)cc1
inactive: growth inhibition [1] -2.93% | growth inhibition [2] 0.845% | viability increase [3] -0.37% | viability [4] 98.8% | viability [5] 98.6% | inhibition [6] 2.24%

O=C(Cn1cc2c(n1)CCCC2)NCc1ccccn1
inactive: growth inhibition [1] -2.39% | growth inhibition [2] 2.25% | viability increase [3] -0.85% | viability [4] 104% | viability [5] 106% | inhibition [6] 0.72%

COC(=O)c1c(NC(=O)C2CC2)sc2c1CCCC2
inactive: growth inhibition [1] 4.15% | growth inhibition [2] 17% | viability increase [3] -4.82% | viability [4] 95.1% | viability [5] 81.7% | inhibition [6] 1.37%

O=c1c2ccccc2nc(N2CCN(c3ccccc3)CC2)n1Cc1ccccc1
inactive: growth inhibition [1] -18.7% | growth inhibition [2] -8.96% | viability increase [3] -6.05% | viability [4] 66.3% | viability [5] 72.8% | inhibition [6] 1.27%

COc1ccc(-c2cc(CCCC(=O)NCc3ccccn3)no2)cc1
inactive: growth inhibition [1] -5.78% | growth inhibition [2] 8.54% | viability increase [3] -1.34% | viability [4] 98.8% | viability [5] 97.8% | inhibition [6] 1.08%

COC(=O)c1ccc(CSc2ccc3nnc(-c4cccc(F)c4)n3n2)o1
active: growth inhibition [2] 49%
inactive: growth inhibition [1] 6.12% | viability increase [3] -3.24% | viability [4] 87.9% | viability [5] 91.4% | inhibition [6] -0.025%

COc1ccc(OC)c(NC(=O)C2CCC(CNc3c(N4CCC(C)CC4)c(=O)c3=O)CC2)c1 (stereo not drawn)
inactive: growth inhibition [1] -5.59% | growth inhibition [2] -11.5% | viability increase [3] -4.93% | viability [4] 70.8% | viability [5] 70.1% | inhibition [6] 0.96%

Clc1ccccc1-c1nnc2sc(-c3ccncc3)nn12
inactive: growth inhibition [1] -1.33% | growth inhibition [2] 19.3% | viability increase [3] -3.61% | viability [4] 106% | viability [5] 90.8% | inhibition [6] 0.635%

COc1ccc(C)cc1NC(=O)CSc1nnc(-c2ccccn2)n1Cc1ccco1
inactive: growth inhibition [1] -2.92% | growth inhibition [2] 7.74% | viability increase [3] -2.4% | viability [4] 95.7% | viability [5] 88.2% | inhibition [6] 1%

Cc1cc(C)n(-c2nc3ccccc3nc2Nc2ccc3c(c2)OCO3)n1
inactive: growth inhibition [1] -18.7% | growth inhibition [2] 1.25% | viability increase [3] 6.2% | viability [4] 87.7% | viability [5] 81.7%
active: inhibition [6] 6.39%

COc1ccc2cc(CCNC(=O)c3ccc(Br)o3)c(=O)[nH]c2c1
inactive: growth inhibition [1] -10.1% | growth inhibition [2] -17% | viability increase [3] -2.65% | viability [4] 95.9% | viability [5] 90.3% | inhibition [6] 1.84%

CCOc1ccc(NC(=O)C2CSC(c3ccncc3)=N2)cc1 (stereo not drawn)
inactive: growth inhibition [1] -3.44% | growth inhibition [2] 29.4% | viability increase [3] -0.05% | viability [4] 98.3% | viability [5] 103% | inhibition [6] 0.675%

Cn1cccc1Cc1nnc(SCC(=O)Nc2ccc3c(c2)OCCO3)n1CCc1ccccc1
inactive: growth inhibition [1] 6.56% | growth inhibition [2] 22.1% | viability increase [3] -1.87% | viability [4] 90.2% | viability [5] 81% | inhibition [6] 2.25%

NC/C(=N\O)c1ccc(Cl)cc1Cl
inactive: growth inhibition [1] -6.44% | growth inhibition [2] -12.5% | viability increase [3] 2.52% | viability [4] 97.7% | viability [5] 94.1% | inhibition [6] 1.2%

COC(=O)C1=C(N)N(c2ccc(F)cc2)C2=C(C(=O)CCC2)C1c1ccc2c(c1)OCO2 (stereo not drawn)
inactive: growth inhibition [1] -6.41% | growth inhibition [2] -5.16% | viability increase [3] -0.72% | viability [4] 84.9% | viability [5] 86% | inhibition [6] 3.19%

O=C1CCCN1CCCNc1ncnc2c1cnn2-c1ccc(Cl)cc1
inactive: growth inhibition [1] 0.48% | growth inhibition [2] 1.48% | viability increase [3] -0.95% | viability [4] 85% | viability [5] 77% | inhibition [6] 1.3%

Cc1ccc(-c2nc(C(=O)NC3CCCCCC3)no2)cc1
inactive: growth inhibition [1] -6.78% | growth inhibition [2] 5.45% | viability increase [3] 4.07% | viability [4] 103% | viability [5] 104% | inhibition [6] -0.1%

Cc1ccc(C)c(C(=O)Nc2c(C(N)=O)oc3ccccc23)c1
inactive: growth inhibition [1] -5.56% | growth inhibition [2] -1.59% | viability increase [3] -3% | viability [4] 94.2% | viability [5] 86.7% | inhibition [6] 0.595%

O=C(CCS(=O)(=O)c1cccc2nonc12)N1CCN(c2ccc(F)cc2)CC1
inactive: growth inhibition [1] -6.7% | growth inhibition [2] -0.575% | viability increase [3] 0.64% | viability [4] 96.3% | viability [5] 96.2% | inhibition [6] 1.71%

C1=C(c2ccccc2)CCN(c2nc3ccccc3n3cnnc23)C1
inactive: growth inhibition [1] -7.88% | growth inhibition [2] 11.2% | viability increase [3] -3.98% | viability [4] 90.4% | viability [5] 86.8% | inhibition [6] 0.34%

COC(=O)CSc1nc2ccc(NC(=O)CSc3nnnn3Cc3ccccc3)cc2s1
inactive: growth inhibition [1] -3.46% | growth inhibition [2] 13.8% | viability increase [3] 1.67% | viability [4] 87.2% | viability [5] 96.9% | inhibition [6] 4.05%

Cc1cccc(-c2noc(CN(C(=O)c3c(-c4ccccc4Cl)noc3C)C(C)C)n2)c1
inactive: growth inhibition [1] -13.9% | growth inhibition [2] -13% | viability increase [3] -3.28% | viability [4] 44.3% | viability [5] 49.4% | inhibition [6] 0.585%

O=C(c1cnn2ccccc12)N1CCCc2ccccc21
inactive: growth inhibition [1] -3.54% | growth inhibition [2] -1.29% | viability increase [3] -1.74% | viability [4] 97.1% | viability [5] 91.9% | inhibition [6] 2.38%

Cc1ccccc1S(=O)(=O)Cc1ccc(C(=O)N2CC(C)CC(C)C2)o1 (stereo not drawn)
inactive: growth inhibition [1] -18.1% | growth inhibition [2] -32% | viability increase [3] -0.61% | viability [4] 103% | viability [5] 90.2% | inhibition [6] -0.465%

Cc1ccc(Cl)cc1N1CCN(C(=O)CCS(=O)(=O)c2cccc3nonc23)CC1
inactive: growth inhibition [1] 3.25% | growth inhibition [2] -4.52% | viability increase [3] -3.47% | viability [4] 79.5% | viability [5] 75.4% | inhibition [6] 0.805%
